According to ChEMBL document CHEMBL3792341, “Substituted quinazolinones as kinase inhibitors endowed with anti-fibrotic properties” (Eur J Med Chem, 2016):
Calls of active or inactive are those of the source. No cut-off for these calls is given here.

How the values were obtained:
[1] = biological target: T1, MAP kinase p38 (Homo sapiens) (UniProt O15264+Q15759+Q16539+P53778); experiment: Inhibition of p38 MAPK phosphorylation in human HSC cells at 1 uM after 4 hrs by western blotting analysis; assay type: cell-based
How it was run: (§1)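 Primary human cells were treated with compound for 4 h. Lysates were made in RIPA buffer with phosphatase and protease inhibitors and cleared by centrifugation. Proteins were run on 10% SDS-PAGE and blotted to nitrocellulose. Blots were probed for phospho-p38 MAPK with an HRP secondary and ECL detection, then reprobed for total p38 MAPK as loading control. Duplicate experiments.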

[2] = biological target: Serine/threonine-protein kinase mTOR (Homo sapiens) (UniProt P42345); experiment: Inhibition of human mTOR using PHAS-1 as substrate at 1 uM measured after 20 mins at 30 degC by liquid scintillation counting method in presence of [gamma-32P]-ATP
Homo sapiens [3] = species: Homo sapiens; experiment: Inhibition of human PI3K using phosphatidylinositol 4,5-diphosphate as substrate at 1 uM measured after 20 mins at 30 degC by liquid scintillation counting method in presence of [gamma-32P]-ATP
Homo sapiens [4] = species: Homo sapiens; experiment: Antiproliferative activity against VEGF induced healthy human ISEMF at 1 uM after 72 hrs by carboxyfluorescein diacetate succinimidyl ester dye-based FACS flow cytometric method; assay type: functional
How it was run: (§2)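 Primary human HSCs (from collagenase/pronase digests of non-pathological liver, Percoll gradient) or ISEMFs (from collagenase-digested gut biopsies, CD90-checked) were CFSE-loaded for 10 min at 37 °C in PBS with 0.1% BSA. Loading was quenched with 5 volumes of ice-cold medium. After 16 h, cells were washed and given compound plus 1 ng/ml VEGF for 72 h. Read-out was dye partitioning by flow cytometry, as % CFSE-positive cells. Duplicate per cell batch; mean ± SE.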

HSC = experiment: Antiproliferative activity against VEGF induced human HSC cells at 1 uM after 72 hrs by carboxyfluorescein diacetate succinimidyl ester dye-based FACS flow cytometric method; assay type: functional, cell-based; how it was run: as §2
[5] = Reduction of COL1A1 mRNA expression in crohn's disease patient isolated ISEMF at 1 uM by RT-PCR analysis; assay type: functional; details: Homo sapiens
How it was run: (§3)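 HSCs or ISEMFs were treated with compound for 24 h. Total RNA was extracted and DNase I-treated, then used for quantitative PCR of the target transcript. Values were normalized to 18S rRNA and relative change was calculated by the ΔΔCT method. Triplicate per isolated cell batch.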

[6] = biological target: Platelet-derived growth factor receptor beta (Homo sapiens) (UniProt P09619); experiment: Inhibition of human PDGFR-beta at 1 uM measured after 20 mins at 30 degC by liquid scintillation counting method in presence of [gamma-32P]-ATP
[7] = biological target: Fibroblast growth factor receptor 1 (Homo sapiens) (UniProt P11362); experiment: Inhibition of human FGFR1 using myelin basic protein as substrate at 1 uM measured after 20 mins at 30 degC by liquid scintillation counting method in presence of [gamma-32P]-ATP
[8] = Cytotoxicity against healthy human ISEMF assessed as cell viability at 1 uM after 72 hrs by MTT assay
How it was run: (§4)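 MTT viability in primary human HSCs or ISEMFs seeded at 2 × 10³ cells/well. Cells were exposed to compound for 72 h, then to MTT 0.50 mg/ml for 4 h. Viability is expressed as % of the respective untreated cells. Triplicate per isolated cell batch.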

[9] = biological target: Proto-oncogene tyrosine-protein kinase Src (Homo sapiens) (UniProt P12931); experiment: Inhibition of human Src using myelin basic protein as substrate at 1 uM measured after 20 mins at 30 degC by liquid scintillation counting method in presence of [gamma-32P]-ATP
Homo sapiens [10] = species: Homo sapiens; experiment: Antiproliferative activity against VEGF induced crohn's disease patient isolated ISEMF at 1 uM after 72 hrs by carboxyfluorescein diacetate succinimidyl ester dye-based FACS flow cytometric method; assay type: functional; how it was run: as §2
[11] = Cytotoxicity against human HSC cells assessed as cell viability at 1 uM after 72 hrs by MTT assay; assay type: cell-based; how it was run: as §4
[12] = biological target: T1, MAP kinase p38 (Homo sapiens); experiment: Inhibition of p38 MAPK phosphorylation in crohn's disease patient isolated ISEMF at 1 uM after 4 hrs by western blotting analysis; how it was run: as §1
[13] = Reduction of COL1A1 mRNA expression in healthy human HSC cells at 1 uM by RT-PCR analysis; assay type: functional, cell-based; how it was run: as §3
[14] = biological target: Tyrosine-protein kinase ABL1 (Homo sapiens) (UniProt P00519); experiment: Inhibition of human Abl1 using myelin basic protein as substrate at 1 uM measured after 20 mins at 30 degC by liquid scintillation counting method in presence of [gamma-32P]-ATP
[15] = Cytotoxicity against crohn's disease patient isolated ISEMF assessed as cell viability at 1 uM after 72 hrs by MTT assay; details: human; how it was run: as §4
[16] = biological target: Vascular endothelial growth factor receptor 2 (Homo sapiens) (UniProt P35968); experiment: Inhibition of human KDR using […] as substrate at 1 uM measured after 20 mins at 30 degC by liquid scintillation counting method in presence of [gamma-32P]-ATP
[17] = Reduction of COL1A1 mRNA expression in healthy human ISEMF at 1 uM by RT-PCR analysis; assay type: functional; how it was run: as §3
[18] = Reduction of TIMP1 mRNA expression in healthy human ISEMF at 1 uM by RT-PCR analysis; assay type: functional; how it was run: as §3
[19] = Reduction of FN1 mRNA expression in healthy human ISEMF at 1 uM by RT-PCR analysis; assay type: functional; how it was run: as §3
[20] = Reduction of FN1 mRNA expression in human HSC cells at 1 uM by RT-PCR analysis; assay type: functional, cell-based; how it was run: as §3
[21] = Reduction of FN1 mRNA expression in crohn's disease patient isolated ISEMF at 1 uM by RT-PCR analysis; assay type: functional; details: Homo sapiens; how it was run: as §3
[22] = Reduction of TIMP1 mRNA expression in crohn's disease patient isolated ISEMF at 1 uM by RT-PCR analysis; assay type: functional; details: Homo sapiens; how it was run: as §3
[23] = Reduction of TIMP1 mRNA expression in human HSC cells at 1 uM by RT-PCR analysis; assay type: functional, cell-based; how it was run: as §3

Tyrosine-protein kinase ABL1 (Homo sapiens), sequence (P00519 whole entry): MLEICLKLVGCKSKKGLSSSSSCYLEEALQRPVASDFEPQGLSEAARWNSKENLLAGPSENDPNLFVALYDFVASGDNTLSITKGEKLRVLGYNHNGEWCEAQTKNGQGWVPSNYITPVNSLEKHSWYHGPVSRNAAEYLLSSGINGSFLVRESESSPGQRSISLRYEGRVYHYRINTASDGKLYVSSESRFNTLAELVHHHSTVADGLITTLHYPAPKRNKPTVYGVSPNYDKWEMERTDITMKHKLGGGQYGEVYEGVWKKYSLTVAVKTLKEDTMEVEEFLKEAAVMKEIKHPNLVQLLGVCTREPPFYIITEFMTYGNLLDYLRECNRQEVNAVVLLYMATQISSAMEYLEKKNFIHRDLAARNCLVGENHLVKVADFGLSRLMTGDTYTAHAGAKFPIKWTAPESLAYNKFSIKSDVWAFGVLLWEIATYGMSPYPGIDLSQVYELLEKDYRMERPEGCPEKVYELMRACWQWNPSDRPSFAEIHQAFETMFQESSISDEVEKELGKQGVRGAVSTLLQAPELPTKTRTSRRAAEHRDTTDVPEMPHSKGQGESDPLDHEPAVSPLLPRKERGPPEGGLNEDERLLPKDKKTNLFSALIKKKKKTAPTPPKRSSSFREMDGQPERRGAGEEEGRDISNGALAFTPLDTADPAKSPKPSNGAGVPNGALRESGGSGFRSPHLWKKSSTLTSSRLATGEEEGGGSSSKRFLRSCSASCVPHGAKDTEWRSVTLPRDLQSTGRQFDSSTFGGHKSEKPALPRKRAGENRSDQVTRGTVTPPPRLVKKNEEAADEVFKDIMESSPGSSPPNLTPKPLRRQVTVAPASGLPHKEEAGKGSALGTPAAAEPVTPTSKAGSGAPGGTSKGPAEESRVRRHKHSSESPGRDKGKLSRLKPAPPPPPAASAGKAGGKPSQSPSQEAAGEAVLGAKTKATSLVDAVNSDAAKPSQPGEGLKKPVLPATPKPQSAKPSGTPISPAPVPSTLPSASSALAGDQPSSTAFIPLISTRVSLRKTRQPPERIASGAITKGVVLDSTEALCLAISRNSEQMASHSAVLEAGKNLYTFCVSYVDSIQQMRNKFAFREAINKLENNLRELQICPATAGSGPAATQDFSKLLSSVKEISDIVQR
Fibroblast growth factor receptor 1 (Homo sapiens), sequence (P11362 22-822 limits assumed): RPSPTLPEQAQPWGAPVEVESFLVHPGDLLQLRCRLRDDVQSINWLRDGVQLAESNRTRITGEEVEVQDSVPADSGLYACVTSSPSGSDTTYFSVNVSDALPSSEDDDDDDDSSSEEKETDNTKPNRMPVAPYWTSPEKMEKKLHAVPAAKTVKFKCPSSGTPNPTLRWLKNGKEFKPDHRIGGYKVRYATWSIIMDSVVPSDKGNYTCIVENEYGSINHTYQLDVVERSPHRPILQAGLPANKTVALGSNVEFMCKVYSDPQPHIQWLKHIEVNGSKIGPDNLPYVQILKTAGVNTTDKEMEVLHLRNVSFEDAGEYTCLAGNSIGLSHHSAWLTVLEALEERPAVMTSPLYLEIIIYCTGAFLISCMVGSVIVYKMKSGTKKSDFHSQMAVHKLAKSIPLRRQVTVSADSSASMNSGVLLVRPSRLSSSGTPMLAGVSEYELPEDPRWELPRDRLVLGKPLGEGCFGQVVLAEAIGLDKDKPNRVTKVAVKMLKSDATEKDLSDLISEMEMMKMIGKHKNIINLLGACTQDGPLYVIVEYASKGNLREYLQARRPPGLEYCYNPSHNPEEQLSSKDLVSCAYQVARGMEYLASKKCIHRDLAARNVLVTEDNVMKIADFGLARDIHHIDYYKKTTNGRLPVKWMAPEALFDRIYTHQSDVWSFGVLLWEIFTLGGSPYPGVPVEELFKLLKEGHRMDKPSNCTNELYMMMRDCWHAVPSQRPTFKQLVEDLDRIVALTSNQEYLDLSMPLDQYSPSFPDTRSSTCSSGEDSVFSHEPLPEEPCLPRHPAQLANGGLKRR
Vascular endothelial growth factor receptor 2 (Homo sapiens), sequence (P35968 whole entry): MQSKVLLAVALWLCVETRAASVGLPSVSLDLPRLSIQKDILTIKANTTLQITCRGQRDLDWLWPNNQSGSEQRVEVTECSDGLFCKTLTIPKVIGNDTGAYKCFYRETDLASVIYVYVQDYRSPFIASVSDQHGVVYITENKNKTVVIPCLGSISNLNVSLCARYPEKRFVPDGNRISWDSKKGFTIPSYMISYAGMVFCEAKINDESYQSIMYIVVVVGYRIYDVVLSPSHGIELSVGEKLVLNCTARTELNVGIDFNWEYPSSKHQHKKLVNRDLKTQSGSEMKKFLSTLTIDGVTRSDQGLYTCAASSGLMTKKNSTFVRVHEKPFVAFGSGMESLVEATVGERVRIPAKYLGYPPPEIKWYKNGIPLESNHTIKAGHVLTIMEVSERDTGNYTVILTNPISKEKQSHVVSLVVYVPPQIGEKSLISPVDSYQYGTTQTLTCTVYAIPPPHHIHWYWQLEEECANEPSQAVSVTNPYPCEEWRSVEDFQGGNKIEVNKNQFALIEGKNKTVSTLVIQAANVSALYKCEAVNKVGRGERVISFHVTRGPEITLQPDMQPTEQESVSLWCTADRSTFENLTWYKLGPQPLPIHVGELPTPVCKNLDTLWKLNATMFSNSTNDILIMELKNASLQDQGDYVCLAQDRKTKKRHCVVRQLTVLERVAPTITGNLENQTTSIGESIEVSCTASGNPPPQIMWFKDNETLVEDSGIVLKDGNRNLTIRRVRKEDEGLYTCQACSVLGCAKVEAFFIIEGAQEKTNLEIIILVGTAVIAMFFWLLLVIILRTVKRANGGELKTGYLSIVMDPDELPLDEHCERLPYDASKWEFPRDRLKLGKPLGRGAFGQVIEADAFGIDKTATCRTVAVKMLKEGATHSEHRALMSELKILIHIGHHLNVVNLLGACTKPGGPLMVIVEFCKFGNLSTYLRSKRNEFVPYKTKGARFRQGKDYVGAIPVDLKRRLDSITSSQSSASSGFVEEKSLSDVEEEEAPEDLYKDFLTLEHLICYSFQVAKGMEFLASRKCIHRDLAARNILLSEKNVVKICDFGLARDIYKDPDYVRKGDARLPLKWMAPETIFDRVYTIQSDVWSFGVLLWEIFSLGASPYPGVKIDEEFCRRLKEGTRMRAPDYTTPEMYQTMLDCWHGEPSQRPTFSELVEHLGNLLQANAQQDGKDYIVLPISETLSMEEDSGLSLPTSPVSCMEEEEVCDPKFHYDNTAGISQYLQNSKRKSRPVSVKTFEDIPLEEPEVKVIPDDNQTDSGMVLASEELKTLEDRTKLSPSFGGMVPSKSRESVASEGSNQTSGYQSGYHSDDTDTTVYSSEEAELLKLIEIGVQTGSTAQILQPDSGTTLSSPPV
Platelet-derived growth factor receptor beta (Homo sapiens), sequence (P09619 whole entry): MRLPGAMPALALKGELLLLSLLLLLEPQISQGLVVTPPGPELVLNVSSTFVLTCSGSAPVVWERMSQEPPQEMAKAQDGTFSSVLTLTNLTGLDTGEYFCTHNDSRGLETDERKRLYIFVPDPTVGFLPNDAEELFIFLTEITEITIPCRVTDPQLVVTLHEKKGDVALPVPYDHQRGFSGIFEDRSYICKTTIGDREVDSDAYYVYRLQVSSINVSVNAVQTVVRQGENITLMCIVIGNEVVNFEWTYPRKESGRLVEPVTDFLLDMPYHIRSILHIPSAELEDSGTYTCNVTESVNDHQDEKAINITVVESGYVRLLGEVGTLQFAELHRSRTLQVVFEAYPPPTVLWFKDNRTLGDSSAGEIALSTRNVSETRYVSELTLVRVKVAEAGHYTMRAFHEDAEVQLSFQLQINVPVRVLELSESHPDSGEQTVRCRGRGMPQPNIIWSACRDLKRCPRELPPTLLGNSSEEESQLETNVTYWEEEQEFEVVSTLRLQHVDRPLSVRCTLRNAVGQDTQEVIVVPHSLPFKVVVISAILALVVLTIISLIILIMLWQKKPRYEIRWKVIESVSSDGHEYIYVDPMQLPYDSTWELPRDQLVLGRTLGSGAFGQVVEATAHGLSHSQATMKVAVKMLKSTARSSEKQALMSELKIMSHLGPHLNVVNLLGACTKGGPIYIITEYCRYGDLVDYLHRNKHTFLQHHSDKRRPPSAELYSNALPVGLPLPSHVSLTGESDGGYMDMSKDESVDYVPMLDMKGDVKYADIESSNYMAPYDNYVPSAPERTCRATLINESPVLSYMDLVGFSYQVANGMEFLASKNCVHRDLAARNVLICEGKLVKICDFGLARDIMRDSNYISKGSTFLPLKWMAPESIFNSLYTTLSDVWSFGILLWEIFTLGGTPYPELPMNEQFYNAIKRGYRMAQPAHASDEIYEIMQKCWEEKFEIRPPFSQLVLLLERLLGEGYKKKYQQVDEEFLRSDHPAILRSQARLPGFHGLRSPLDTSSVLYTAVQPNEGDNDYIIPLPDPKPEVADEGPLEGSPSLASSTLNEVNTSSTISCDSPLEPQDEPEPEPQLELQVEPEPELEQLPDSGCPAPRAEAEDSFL
Proto-oncogene tyrosine-protein kinase Src (Homo sapiens), sequence (P12931 2-536 limits assumed): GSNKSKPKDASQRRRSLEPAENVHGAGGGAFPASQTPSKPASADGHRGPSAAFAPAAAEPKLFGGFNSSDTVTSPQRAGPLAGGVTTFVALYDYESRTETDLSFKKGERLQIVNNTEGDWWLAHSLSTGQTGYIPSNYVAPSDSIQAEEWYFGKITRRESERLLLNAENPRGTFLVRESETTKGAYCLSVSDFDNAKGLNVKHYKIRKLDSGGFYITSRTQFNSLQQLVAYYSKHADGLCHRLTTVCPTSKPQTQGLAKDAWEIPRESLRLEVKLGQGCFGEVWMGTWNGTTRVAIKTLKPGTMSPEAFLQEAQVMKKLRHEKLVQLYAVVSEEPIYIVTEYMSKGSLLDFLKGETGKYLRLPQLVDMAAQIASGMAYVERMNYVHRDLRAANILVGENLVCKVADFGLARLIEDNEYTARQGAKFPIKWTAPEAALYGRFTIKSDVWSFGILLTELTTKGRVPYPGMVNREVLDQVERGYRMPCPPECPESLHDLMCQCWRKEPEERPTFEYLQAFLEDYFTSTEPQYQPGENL

For `COc1cc2ncn(CC(O)c3ccc(Br)cc3)c(=O)c2cc1OC` (centres undefined), the inhibition [1] was “Active”, the inhibition [2] was 33% and the inhibition (Homo sapiens [3]) was 5%. The Activity (Homo sapiens [4]) was “Active”, the Activity (HSC) was “Active” and the Activity [5] was “Active”. For the same compound, the inhibition [6] was 0%, the inhibition [7] was 8% and the Activity [8] was “Non-toxic”. For the same compound, the inhibition [9] was 0%, the Activity (Homo sapiens [10]) was “Active” and the Activity [11] was “Non-toxic”. For the same compound, the inhibition [12] was “Active”, the Activity [13] was “Active” and the inhibition [14] was 0%. The Activity [15] was “Non-toxic”, the inhibition [16] was 44% and the Activity [17] was “Active”.
In the case of `COc1cc2ncn(Cc3cccnc3Br)c(=O)c2cc1OC`, the Activity [18] is reported as “inactive”, the inhibition [1] is reported as “Active” and the inhibition [2] is reported as 30%. For the same compound, the inhibition (Homo sapiens [3]) was 25%, the Activity (Homo sapiens [4]) was “Active” and the Activity (HSC) was “Active”. For the same compound, the inhibition [6] was 37%, the inhibition [7] was 13% and the Activity [8] was “Non-toxic”. For the same compound, the Activity [19] was “inactive”, the Activity [20] was “Active” and the inhibition [9] was 3%. For the same compound, the Activity [21] was “Active”, the Activity (Homo sapiens [10]) was “Active” and the Activity [22] was “Active”. The Activity [11] was “Non-toxic”, the inhibition [12] was “Active” and the Activity [23] was “Active”. For the same compound, the inhibition [14] was 0%, the Activity [15] was “Non-toxic” and the inhibition [16] was 24%.
